From ChEMBL document CHEMBL1123264, “Conformationally restricted congeners of hypotensive and platelet aggregation inhibitors: 6-aryl-5-methyl-4,5-dihydro-3(2H)-pyridazinones derived from 5H-indeno[1,2-c]pyridazine” (J Med Chem, 1986)
The source made the active and inactive calls. No cut-off for these calls is given here.

What was measured:
[1] = species on record: Rattus norvegicus; test: (§1) relative activity with respect to the dihydralazine was determined; format: functional
Summary of the method: (§2)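 SH rats, fasted, given a single oral dose of 12.5 mg/kg in 1% methylcellulose by gavage. Tail-cuff systolic pressure read hourly; area under the curve taken over 0–6 h. Dihydralazine was the reference; relative activity is AUC(dihydralazine)/AUC(compound), and a smaller AUC means higher activity.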

[2] = species on record: Rattus norvegicus; test: Dose that lowers blood pressure by 25 mm Hg was determined in spontaneous hypertensive rats (SHR); format: functional
Summary of the method: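 Conscious SH rats, 150–200 g, fasted 12 h, warmed at 33 °C for 30 min before tail-cuff plethysmography of systolic pressure. Suspension in 1% methylcellulose by gavage at 1.56, 3.125, 6.25, 12.5 and 25 mg/kg, 6 rats/dose, read hourly for 6 h. ED25 is the dose lowering pressure by 25 mmHg at peak, taken from log dose-response curves.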

[3] = species on record: Cavia porcellus; test: Compound was tested in vitro for antiaggregation induced by 0.5 uM ADP in guinea pig PRP; format: functional
Summary of the method: (§3)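 Born method. Citrated (3.8%, 1:10) aortic blood from fasted male guinea pigs under pentobarbital, centrifuged to give platelet-rich plasma. Incubated 10 min at room temperature with compound at 66 μM. Aggregation triggered by ADP, equine tendon collagen or thrombin. Result is % inhibition vs controls, mean of five experiments; thrombin values read at 2 or 4 min.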

[4] = tested on: Rattus norvegicus; test: Compound was evaluated for its antiinflammatory activity in rat by Carrageenan paw edema test; Inactive; format: functional, organism-based
Summary of the method: (§4)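 Male Sprague-Dawley rats, 130–150 g, fasted 18 h, 8/group. Compound in 1% carboxymethylcellulose by gavage; 1 h later 0.1 mL 1% carrageenin injected into the right hind paw. Paw volume measured by plethysmometer at 0, 1 and 3 h. Inhibition at 3 h vs vehicle controls; ED50 is the dose giving 50% inhibition.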

[5] = species on record: Cavia porcellus; test: Compound was tested in vitro for antiaggregation induced by collagen (0.8 ug/mL) in guinea pig PRP; format: functional; summary of the method: as §3
[6] = Compound was tested for its lethality in vivo in mouse; format: ADME, organism-based
[7] = species on record: Cavia porcellus; test: Compound was tested in vitro for its antiaggregation induced by thrombin at 0.625 IU/mL in guinea pig PRP after 4 min; format: functional; summary of the method: as §3
[8] = species on record: Cavia porcellus; test: In vitro inhibition of platelet aggregation induced by 0.5 uM ADP (irreversible activity) was determined in guinea pig PRP; format: functional; summary of the method: as §3
[9] = (§5) Area under curve was determined for 0-6 hr duration using dihydralazine as reference drug for the peak blood pressure; format: ADME; parameters: concentration or dose not given beside the values; summary of the method: as §2
[10] = species on record: Mus musculus; test: In vitro antithrombotic activity in mouse; format: functional; settings: in the assay text read “In vivo” for “In vitro”
Summary of the method: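 Male Swiss mice, 20–30 g, 10/group. Oral dose in 1% hydroxymethylcellulose, equimolar to ASA 20 mg/kg. At 1 h, iv tail injection of collagen (200 μg/mL) plus adrenaline (200 μM), 10 mL/kg, after warming at 27 °C. Death or hind-limb paralysis over 15 min counted; % protection = (Nc−Nt)/Nc×100.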

[11] = species on record: Cavia porcellus; test: Compound was tested in vitro for antiaggregation induced by thrombin at 0.625 IU/mL in guinea pig PRP after 2 min; format: functional; summary of the method: as §3
[12] = species on record: Rattus norvegicus; test: as §5; format: functional, organism-based; summary of the method: as §2
[13] = species on record: Rattus norvegicus; test: Compound was tested for antihypertensive activity in normotensive rats and the dose that lowered by 25 mmHg of the blood pressure was determined; format: functional
Summary of the method: (§6)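 Unanesthetized male Sprague-Dawley rats, 150–200 g, fasted 12 h, warmed at 33 °C for 30 min. Oral dosing at 6.25, 12.5 and 25 mg/kg; dihydralazine 0.78–6.25 mg/kg po. Tail-cuff systolic pressure read hourly for 6 h, 6 rats/dose. ED25 is the dose lowering pressure by 25 mmHg at peak, taken from log dose-response curves.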

[14] = as §1; format: functional; summary of the method: as §2
[15] = species on record: Rattus norvegicus; test: (§7) Relative activity with respect to the dihydralazine was determined; format: functional; summary of the method: as §2
[16] = species on record: Cavia porcellus; test: Compound was tested in vitro for antiaggregation induced by thrombin at 0.625 IU/mL in guinea pig PRP after 4 min; format: functional; summary of the method: as §3
[17] = species on record: Rattus norvegicus; test: Compound was evaluated for its antiulcer activity in rat; format: functional
Summary of the method: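 Male Sprague-Dawley rats, 180–250 g, 8/group, fasted 24 h with water. Compound by gavage right after indomethacin 15 mg/kg ip. Stomachs examined 5 h later under a 10× microscope; lesion number and severity scored on an arbitrary scale. ED50 is the dose reducing lesions by 50%.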

[18] = tested on: Rattus norvegicus; test: Compound was evaluated for its antiinflammatory activity in rat by Carrageenan paw edema test; format: functional; summary of the method: as §4
[19] = species on record: Rattus norvegicus; test: Antihypertensive activity in normotensive rats; format: functional; summary of the method: as §6
[20] = as §7; format: functional; summary of the method: as §2

Structure (SMILES) | Activity [1] | ED25 [2] [mg/kg] | Activity [3] | ED50 [4] | Activity [5] | LD50 [6] [mg/kg] | Activity [7] | Activity [8] | AUC units [9] | Activity [10] | Activity [11] | AUC units [12] | ED25 [13] [mg/kg] | Activity [14] | Activity [15] | Activity [16] | ED50 [17] [mg/kg] | ED50 [18] [mg/kg] | ED25 [19] [mg/kg] | Activity [20]
CC(=O)Nc1ccc2c(c1)CC1CC(=O)N(C)N=C21 (stereo not drawn) | 0.6 | 15 | 4 | inactive | 40 | 1000 | 37 | 23 | 31960 | 50 | 5 |  |  |  |  |  |  |  |  | 
N/N=c1\[nH][nH]/c(=N\N)c2ccccc12 [DIHYDRALAZINE] |  | 0.72 |  |  |  |  |  |  |  |  |  | 17900 | 3.12 | 1 |  |  |  |  |  | 
CN1N=C2c3ccc(N)cc3CC2CC1=O (stereo not drawn) |  | 15.5 | 7 | inactive | 26 | 750 |  | 33 | 36740 | 58 | 36 |  |  |  | 0.49 | 37 |  |  |  | 
Nc1ccc2c(c1)CC1CC(=O)NN=C21 (stereo not drawn) |  | 2.6 | 31 |  | 58 | 308 |  | 66 | 24350 | 87 | 44 |  |  |  | 0.74 | 34 | 100 | 40.8 |  | 
CC(=O)Nc1ccc2c(c1)CC1CC(=O)NN=C21 (stereo not drawn) |  | 2.6 | 45 |  | 73 | 1000 |  | 81 | 17560 | 100 | 95 |  |  |  | 1.02 | 100 | 0.3 | 160 | 25 | 
CC(Cl)C(=O)Nc1ccc2c(c1)CC1CC(=O)NN=C21 (stereo not drawn) |  | 10 | 48 |  | 60 | 1000 |  | 40 | 27140 | 62 | 84 |  |  |  |  | 83 | 0.3 | 155 |  | 0.66
